According to ChEMBL document CHEMBL3632544, “Acyl dihydropyrazolo[1,5-a]pyrimidinones as metabotropic glutamate receptor 5 positive allosteric modulators” (Bioorg Med Chem Lett, 2015):
Values after ≈ are worked out from the molar mass of the structure shown.

Tests used:
Plasma [1] = experiment: Fraction unbound in rat plasma; assay type: ADME, cell-free
How it was run: (§1)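 Plasma protein binding measured in human and rat plasma; readout is fraction unbound.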

Rattus norvegicus [2] = experiment: Inhibition of amphetamine-induced hyperlocomotion in oral-dosed Sprague-Dawley rat assessed as reversal of amphtamine-induced effect drug administered 20 mins prior to 1 mg/kg amphetamine challenge; assay type: functional; conditions: read-out: MED
How it was run: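 Male Sprague-Dawley rats received a single oral screening dose of 10 mg/kg; full dose-response studies were also run (n = 8/group). Readout is % reversal of amphetamine-induced locomotion relative to vehicle control. Terminal brain and plasma levels were sampled at T90.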

Rattus norvegicus [3] = experiment: Toxicity in Sprague-Dawley rat assessed as alteration in behavior across 30 distinct autonomic and somatomotor endpoints at 30 mg/kg, po; assay type: organism-based; conditions: in vivo
How it was run: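 Modified Irwin screen in rats given a single 30 mg/kg oral dose; 30 autonomic and somatomotor endpoints scored for behavioral change; brain concentration sampled 1.0 h post-dose.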

[4] = biological target: Metabotropic glutamate receptor 5 (Rattus norvegicus) (UniProt P31424); experiment: Positive allosteric modulation of rat mGlu5 assessed as calcium mobilization by cell-based assay relative to glutamate; assay type: functional
Chain of Metabotropic glutamate receptor 5 (Rattus norvegicus) (P31424 21-1203 limits assumed): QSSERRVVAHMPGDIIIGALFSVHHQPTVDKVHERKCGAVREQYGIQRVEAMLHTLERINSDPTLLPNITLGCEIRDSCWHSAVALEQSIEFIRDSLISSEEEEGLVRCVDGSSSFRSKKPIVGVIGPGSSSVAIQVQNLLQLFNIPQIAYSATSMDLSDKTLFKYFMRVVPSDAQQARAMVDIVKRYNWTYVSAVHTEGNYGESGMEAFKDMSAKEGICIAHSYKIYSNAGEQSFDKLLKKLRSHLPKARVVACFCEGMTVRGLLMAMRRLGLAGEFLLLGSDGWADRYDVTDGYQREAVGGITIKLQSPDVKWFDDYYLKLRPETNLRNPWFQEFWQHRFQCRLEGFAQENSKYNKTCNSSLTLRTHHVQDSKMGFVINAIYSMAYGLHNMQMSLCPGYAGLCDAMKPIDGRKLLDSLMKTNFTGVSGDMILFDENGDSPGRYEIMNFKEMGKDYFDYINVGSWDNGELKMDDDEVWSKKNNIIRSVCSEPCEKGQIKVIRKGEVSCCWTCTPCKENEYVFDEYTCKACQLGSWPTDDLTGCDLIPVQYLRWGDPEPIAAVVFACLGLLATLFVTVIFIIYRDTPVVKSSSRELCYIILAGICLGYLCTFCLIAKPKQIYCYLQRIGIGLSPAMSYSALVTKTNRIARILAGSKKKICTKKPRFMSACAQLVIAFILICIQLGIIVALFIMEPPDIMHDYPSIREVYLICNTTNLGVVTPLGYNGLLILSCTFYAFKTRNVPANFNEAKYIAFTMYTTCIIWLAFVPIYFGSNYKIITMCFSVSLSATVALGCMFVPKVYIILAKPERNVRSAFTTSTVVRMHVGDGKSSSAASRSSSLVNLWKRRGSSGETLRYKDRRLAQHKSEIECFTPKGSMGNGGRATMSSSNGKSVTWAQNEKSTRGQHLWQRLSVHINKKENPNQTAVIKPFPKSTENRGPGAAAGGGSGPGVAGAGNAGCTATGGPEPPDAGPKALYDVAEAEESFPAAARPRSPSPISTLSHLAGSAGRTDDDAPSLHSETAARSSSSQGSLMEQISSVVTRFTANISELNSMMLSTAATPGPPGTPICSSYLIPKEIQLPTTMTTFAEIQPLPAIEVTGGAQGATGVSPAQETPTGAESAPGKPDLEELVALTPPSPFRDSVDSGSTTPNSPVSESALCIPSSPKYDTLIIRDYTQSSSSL

Brain [5] = experiment: Fraction unbound in rat brain; assay type: ADME, tissue-based
How it was run: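 Rat brain unbound fraction obtained from a brain homogenate binding assay.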

[6] = Plasma clearance in dog at 1 mg/kg, iv and 5 mg/kg, po; assay type: ADME, organism-based, Canis lupus familiaris
Rattus norvegicus [7] = experiment: Toxicity in Sprague-Dawley rat assessed as decreased motor activity at 56.6 mg/kg, po; assay type: organism-based; conditions: in vivo
How it was run: (§2)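 Rats dosed orally at 56.6 mg/kg and observed over 6.0 h. Behavior scored on a modified Racine scale, including motor activity and coordination. Brain concentration measured.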

[8] = Stability in beta cyclodextrin at pH 6 upto 5 days; assay type: physicochemical; conditions: buffer, pH 6, 120 h
How it was run: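 Stability of the compound formulated at 4 mg/mL in 20% β-cyclodextrin vehicle, pH 6, monitored for up to five days; percent decomposition of the amide determined.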

[9] = biological target: Metabotropic glutamate receptor 3 (Homo sapiens, UniProt Q14832); experiment: Positive allosteric modulation of mGlu3 receptor (unknown origin) relative to control
[10] = Plasma clearance in Sprague-Dawley rat at 2.5 mg/kg, iv and 10 mg/kg, po; assay type: ADME, organism-based
[11] = AUC (0 to 8 hrs) in Sprague-Dawley rat plasma at 2.5 mg/kg, iv and 10 mg/kg, po; assay type: ADME, organism-based
How it was run: (§3)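 Discrete PK in male Sprague-Dawley rats. Oral arm: 10 mg/kg PO in 20% β-CD at 1 mg/mL. Plasma sampled to 8 h, giving Cmax, Tmax and AUC0-8h. Absolute oral bioavailability derived against the IV arm.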

Cytochrome P450 2D6 = Cytochrome P450 2D6 (Homo sapiens, UniProt P10635); experiment: Inhibition of CYP2D6 (unknown origin); assay type: ADME
[12] = Elimination half life in Sprague-Dawley rat at 2.5 mg/kg, iv and 10 mg/kg, po; assay type: ADME, organism-based; conditions: in vivo, read-out: beta t1/2 (converted); how it was run: as §3
[13] = biological target: T1, Metabotropic glutamate receptor 5 (Homo sapiens, UniProt P41594); experiment: Positive allosteric modulation of human mGlu5 expressed in HEK293 cells assessed as calcium mobilization; assay type: functional, cell-based; conditions: read-out: EC50
How it was run: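 Calcium mobilization read-out in HEK293 cells stably expressing human mGlu5; PAM EC50 and efficacy as % of maximal glutamate response. Mean±SEM of three or more independent determinations, each in triplicate.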

[14] = Plasma clearance in Sprague-Dawley rat at 0.2 mg/kg, iv; assay type: ADME, organism-based
[15] = biological target: Metabotropic glutamate receptor 4 (Homo sapiens, UniProt Q14833); experiment: Positive allosteric modulation of mGlu4 receptor (unknown origin) relative to control
Cytochrome P450 2C9 = Cytochrome P450 2C9 (Homo sapiens, UniProt P11712); experiment: Inhibition of CYP2C9 (unknown origin); assay type: ADME
Chain of Cytochrome P450 2C9 (P11712 whole entry): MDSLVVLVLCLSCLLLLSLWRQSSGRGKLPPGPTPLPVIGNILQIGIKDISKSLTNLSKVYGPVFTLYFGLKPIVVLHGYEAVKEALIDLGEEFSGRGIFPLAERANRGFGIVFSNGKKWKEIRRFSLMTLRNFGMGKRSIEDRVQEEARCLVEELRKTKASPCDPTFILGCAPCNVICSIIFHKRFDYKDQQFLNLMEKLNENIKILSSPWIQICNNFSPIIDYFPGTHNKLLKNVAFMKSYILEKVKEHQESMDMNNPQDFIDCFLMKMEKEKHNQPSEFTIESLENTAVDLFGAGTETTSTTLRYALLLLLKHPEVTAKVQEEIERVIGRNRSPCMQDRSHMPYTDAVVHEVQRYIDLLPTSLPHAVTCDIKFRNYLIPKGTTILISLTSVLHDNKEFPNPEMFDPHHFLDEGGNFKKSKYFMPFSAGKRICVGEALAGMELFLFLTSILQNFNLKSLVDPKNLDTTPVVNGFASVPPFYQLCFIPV

[16] = biological target: T1, Metabotropic glutamate receptor 5; experiment: Positive allosteric modulation of human mGlu5 expressed in HEK293 cells assessed as calcium mobilization relative to glutamate; assay type: functional, cell-based
How it was run: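 Calcium mobilization in HEK293 cells expressing human mGlu5, reported as EC50 and % Glu Max. Mean±SEM of three or more independent determinations, each run in triplicate.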

Cytochrome P450 3A4 = Cytochrome P450 3A4 (Homo sapiens, UniProt P08684); experiment: Inhibition of CYP3A4 (unknown origin); assay type: ADME
Chain of Cytochrome P450 3A4 (P08684 whole entry): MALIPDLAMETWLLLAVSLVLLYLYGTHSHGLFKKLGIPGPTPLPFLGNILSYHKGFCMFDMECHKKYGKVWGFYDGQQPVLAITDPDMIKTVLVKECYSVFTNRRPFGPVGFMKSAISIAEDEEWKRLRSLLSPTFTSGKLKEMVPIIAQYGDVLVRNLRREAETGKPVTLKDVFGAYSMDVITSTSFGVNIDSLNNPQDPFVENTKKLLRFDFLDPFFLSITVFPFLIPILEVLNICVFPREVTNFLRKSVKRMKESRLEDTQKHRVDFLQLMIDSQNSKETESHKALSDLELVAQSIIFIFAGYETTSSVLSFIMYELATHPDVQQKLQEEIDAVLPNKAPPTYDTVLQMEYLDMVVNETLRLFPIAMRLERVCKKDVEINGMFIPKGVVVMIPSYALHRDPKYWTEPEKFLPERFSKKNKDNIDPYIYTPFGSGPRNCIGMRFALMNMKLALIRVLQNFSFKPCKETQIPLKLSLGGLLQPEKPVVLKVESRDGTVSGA

Rattus norvegicus [17] = experiment: Cmax in Sprague-Dawley rat at 2.5 mg/kg, iv and 10 mg/kg, po; assay type: ADME, organism-based; conditions: in vivo; how it was run: as §3
Rattus norvegicus [18] = experiment: Oral bioavailability in Sprague-Dawley rat at 10 mg/kg; assay type: ADME, organism-based; conditions: in vivo
How it was run: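 Male Sprague-Dawley rats were dosed orally at 10 mg/kg in 20% β-CD (1 mg/mL) and sampled over 8 h. Cmax, Tmax and AUC0-8h were determined, and absolute %F was calculated against a discrete IV study.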

[19] = Stability in simulated gastric fluid for 1 hr; assay type: physicochemical; conditions: simulated gi fluid
How it was run: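 Incubation in simulated gastric fluid at 37 °C for 1 h; decomposition of the external amide assessed.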

[20] = biological target: Metabotropic glutamate receptor 7 (Homo sapiens, UniProt Q14831); experiment: Positive allosteric modulation of mGlu7 receptor (unknown origin) relative to control
[21] = Drug concentration in Sprague-Dawley rat brain at 30 mg/kg, po after 1 hr; assay type: ADME, organism-based; conditions: read-out: Drug uptake
How it was run: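 Rat modified Irwin study: single 30 mg/kg PO dose, with behaviour scored across 30 autonomic and somatomotor endpoints. Brain concentration measured 1.0 h post-dose. Unbound brain level estimated.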

Brain [22] = experiment: Drug concentration in Sprague-Dawley rat brain at 56.6 mg/kg, po; assay type: ADME, organism-based; conditions: in vivo, read-out: Drug uptake
Plasma [23] = experiment: Fraction unbound in human plasma; assay type: ADME, cell-free; how it was run: as §1
[24] = Volume of distribution at steady state in dog at 1 mg/kg, iv and 5 mg/kg, po; assay type: ADME, organism-based, Canis lupus familiaris; conditions: in vivo, read-out: Vdss
[25] = biological target: Metabotropic glutamate receptor 6 (Homo sapiens, UniProt O15303); experiment: Positive allosteric modulation of mGlu6 receptor (unknown origin) relative to control
Chain of Metabotropic glutamate receptor 6 (O15303 whole entry): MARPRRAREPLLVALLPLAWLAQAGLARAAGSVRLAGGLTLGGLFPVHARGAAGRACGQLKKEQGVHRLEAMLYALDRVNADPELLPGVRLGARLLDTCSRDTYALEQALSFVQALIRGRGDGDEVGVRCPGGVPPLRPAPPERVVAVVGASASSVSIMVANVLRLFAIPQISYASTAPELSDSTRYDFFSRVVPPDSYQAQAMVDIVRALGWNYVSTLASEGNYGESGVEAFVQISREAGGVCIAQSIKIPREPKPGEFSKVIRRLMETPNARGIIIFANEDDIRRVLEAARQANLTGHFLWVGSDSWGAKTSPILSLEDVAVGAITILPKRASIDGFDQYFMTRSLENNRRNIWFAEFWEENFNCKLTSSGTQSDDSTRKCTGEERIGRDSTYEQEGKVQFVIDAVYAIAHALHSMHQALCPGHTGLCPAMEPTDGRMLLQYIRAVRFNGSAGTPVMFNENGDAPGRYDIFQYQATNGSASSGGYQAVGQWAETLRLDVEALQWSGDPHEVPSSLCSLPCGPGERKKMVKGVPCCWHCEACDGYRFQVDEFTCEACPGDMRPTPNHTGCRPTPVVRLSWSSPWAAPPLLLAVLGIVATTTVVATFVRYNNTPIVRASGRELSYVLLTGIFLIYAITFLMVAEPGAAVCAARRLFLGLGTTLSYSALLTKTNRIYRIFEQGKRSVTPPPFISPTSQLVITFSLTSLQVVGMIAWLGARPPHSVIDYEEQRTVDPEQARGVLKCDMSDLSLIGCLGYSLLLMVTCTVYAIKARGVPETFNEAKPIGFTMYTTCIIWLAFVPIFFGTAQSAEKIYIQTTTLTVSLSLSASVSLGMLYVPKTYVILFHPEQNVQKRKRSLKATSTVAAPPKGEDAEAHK

[26] = Cmax in dog at 1 mg/kg, iv and 5 mg/kg, po; assay type: ADME, organism-based, Canis lupus familiaris; conditions: in vivo
Rattus norvegicus [27] = experiment: Toxicity in Sprague-Dawley rat assessed as decreased motor coordination at 56.6 mg/kg, po; assay type: organism-based; conditions: in vivo; how it was run: as §2
[28] = Solubility in simulated gastric fluid; assay type: ADME; conditions: simulated gi fluid
How it was run: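 Solubility measured in simulated gastric fluid at 37 °C over 1 h; compound stability was assessed in parallel.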

[29] = Elimination half life in dog at 1 mg/kg, iv and 5 mg/kg, po; assay type: ADME, organism-based, Canis lupus familiaris; conditions: in vivo
Cytochrome P450 1A2 = biological target: T2, Cytochrome P450 1A2 (Homo sapiens, UniProt P05177); experiment: Inhibition of CYP1A2 (unknown origin); assay type: ADME
T2 sequence (P05177 whole entry): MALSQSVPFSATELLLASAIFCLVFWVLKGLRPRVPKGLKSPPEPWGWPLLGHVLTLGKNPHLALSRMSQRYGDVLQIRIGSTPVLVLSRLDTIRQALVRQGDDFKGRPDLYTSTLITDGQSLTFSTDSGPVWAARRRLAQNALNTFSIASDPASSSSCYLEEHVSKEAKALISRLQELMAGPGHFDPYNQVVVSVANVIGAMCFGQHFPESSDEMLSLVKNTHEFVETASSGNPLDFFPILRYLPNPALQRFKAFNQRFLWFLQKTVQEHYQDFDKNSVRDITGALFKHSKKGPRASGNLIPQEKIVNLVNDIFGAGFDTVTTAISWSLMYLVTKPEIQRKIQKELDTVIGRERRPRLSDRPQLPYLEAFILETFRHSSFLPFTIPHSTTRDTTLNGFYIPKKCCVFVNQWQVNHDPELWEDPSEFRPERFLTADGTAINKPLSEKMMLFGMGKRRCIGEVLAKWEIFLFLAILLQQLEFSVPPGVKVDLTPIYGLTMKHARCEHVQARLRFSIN

[30] = biological target: Metabotropic glutamate receptor 5 (Rattus norvegicus) (UniProt P31424); experiment: Positive allosteric modulation of mGlu5 in rat astrocytes relative to glutamate; assay type: cell-based
[31] = biological target: Metabotropic glutamate receptor 2 (Homo sapiens, UniProt Q14416); experiment: Positive allosteric modulation of mGlu2 receptor (unknown origin) relative to control
Chain of Metabotropic glutamate receptor 2 (Q14416 whole entry): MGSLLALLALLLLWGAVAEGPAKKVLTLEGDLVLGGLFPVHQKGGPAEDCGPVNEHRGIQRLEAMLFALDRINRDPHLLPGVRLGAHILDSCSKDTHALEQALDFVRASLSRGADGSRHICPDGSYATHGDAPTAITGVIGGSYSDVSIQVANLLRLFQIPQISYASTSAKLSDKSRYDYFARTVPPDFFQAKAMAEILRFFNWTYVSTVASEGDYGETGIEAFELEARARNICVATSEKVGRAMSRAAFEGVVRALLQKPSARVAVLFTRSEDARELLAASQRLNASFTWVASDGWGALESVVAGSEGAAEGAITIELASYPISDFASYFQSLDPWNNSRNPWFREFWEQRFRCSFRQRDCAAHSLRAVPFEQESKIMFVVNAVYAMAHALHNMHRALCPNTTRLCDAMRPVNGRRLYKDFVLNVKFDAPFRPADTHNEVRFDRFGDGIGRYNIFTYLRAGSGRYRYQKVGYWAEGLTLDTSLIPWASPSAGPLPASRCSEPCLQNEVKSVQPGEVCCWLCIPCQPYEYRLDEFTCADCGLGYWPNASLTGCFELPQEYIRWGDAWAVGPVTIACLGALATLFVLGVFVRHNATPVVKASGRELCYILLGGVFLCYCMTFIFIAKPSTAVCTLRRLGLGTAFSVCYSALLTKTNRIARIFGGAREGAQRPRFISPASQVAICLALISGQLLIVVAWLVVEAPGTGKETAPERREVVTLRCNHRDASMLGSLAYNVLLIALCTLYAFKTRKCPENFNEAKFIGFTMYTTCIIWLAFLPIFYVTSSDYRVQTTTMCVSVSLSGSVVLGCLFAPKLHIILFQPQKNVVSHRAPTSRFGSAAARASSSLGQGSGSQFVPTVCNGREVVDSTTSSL

[32] = Volume of distribution at steady state in Sprague-Dawley rat at 2.5 mg/kg, iv and 10 mg/kg, po; assay type: ADME, organism-based; conditions: in vivo, read-out: Vdss
[33] = biological target: Metabotropic glutamate receptor 1 (Homo sapiens, UniProt Q13255); experiment: Positive allosteric modulation of mGlu1 receptor (unknown origin) relative to control
[34] = AUC in dog plasma at 1 mg/kg, iv and 5 mg/kg, po; assay type: ADME, organism-based, Canis lupus familiaris
[35] = Oral bioavailability in dog at 5 mg/kg; assay type: ADME, organism-based, Canis lupus familiaris; conditions: in vivo
[36] = biological target: Metabotropic glutamate receptor 5 (Rattus norvegicus, UniProt P31424); experiment: Positive allosteric modulation of rat mGlu5 assessed as calcium mobilization by cell-based assay; assay type: functional
[37] = biological target: Metabotropic glutamate receptor 8 (Homo sapiens, UniProt O00222); experiment: Positive allosteric modulation of mGlu8 receptor (unknown origin) relative to control
Chain of Metabotropic glutamate receptor 8 (O00222 whole entry): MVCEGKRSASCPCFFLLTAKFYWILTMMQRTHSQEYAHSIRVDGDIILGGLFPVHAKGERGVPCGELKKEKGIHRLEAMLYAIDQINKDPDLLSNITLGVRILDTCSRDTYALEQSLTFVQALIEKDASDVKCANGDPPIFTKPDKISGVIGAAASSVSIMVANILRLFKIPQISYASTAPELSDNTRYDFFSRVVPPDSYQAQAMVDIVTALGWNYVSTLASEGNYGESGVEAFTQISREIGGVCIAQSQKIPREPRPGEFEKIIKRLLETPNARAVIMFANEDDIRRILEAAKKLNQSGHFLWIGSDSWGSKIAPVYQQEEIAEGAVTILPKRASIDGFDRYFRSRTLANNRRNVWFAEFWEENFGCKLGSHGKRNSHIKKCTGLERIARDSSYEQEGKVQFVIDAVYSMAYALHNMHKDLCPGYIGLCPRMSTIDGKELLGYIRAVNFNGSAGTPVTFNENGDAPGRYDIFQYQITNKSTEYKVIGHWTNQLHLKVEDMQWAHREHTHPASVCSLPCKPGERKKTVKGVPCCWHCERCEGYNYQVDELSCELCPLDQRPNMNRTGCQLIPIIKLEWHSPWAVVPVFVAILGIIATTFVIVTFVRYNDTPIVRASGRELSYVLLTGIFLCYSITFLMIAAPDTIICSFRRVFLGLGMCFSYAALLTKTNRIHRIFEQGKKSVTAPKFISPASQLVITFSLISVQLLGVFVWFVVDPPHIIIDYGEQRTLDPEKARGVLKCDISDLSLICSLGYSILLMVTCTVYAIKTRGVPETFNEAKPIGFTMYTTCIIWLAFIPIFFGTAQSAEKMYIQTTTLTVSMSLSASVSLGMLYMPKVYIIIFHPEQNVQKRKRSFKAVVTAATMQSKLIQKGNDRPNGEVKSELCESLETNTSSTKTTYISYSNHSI

Plasma [38] = experiment: Stability in rat plasma after 4 hrs; assay type: ADME, cell-free
How it was run: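 Compound incubated in rat plasma at 37 °C for 4 h; stability assessed.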

With `CC(=O)N1CCCn2nc(COc3ccccc3)cc21` the Fu (Plasma [1]) was 0.37, the minimal effective dose (Rattus norvegicus [2]) was 3 mg/kg and the Activity (Rattus norvegicus [3]) was “Non-toxic”. The %max [4] was 65%, the Fu (Brain [5]) was 0.51 and the clearance [6] was 37 mL/min/kg. For the same compound, the Activity (Rattus norvegicus [7]) was “Toxic”, the Stability [8] was “Stable” and the EC50 [9] was > 10 µM. The clearance [10] was 54 mL/min/kg, the AUC(0-t) [11] was 3.3 µM·h and the IC50 (Cytochrome P450 2D6) was > 30 µM. The half-life [12] was 6.5 h, the EC50 [13] was 0.36 µM and the clearance [14] was 118 mL/min/kg. For the same compound, the EC50 [15] was > 10 µM, the IC50 (Cytochrome P450 2C9) was > 30 µM and the %max [16] was 65%. For the same compound, the IC50 (Cytochrome P450 3A4) was > 30 µM, the Cmax (Rattus norvegicus [17]) was 2.5 µM and the F (Rattus norvegicus [18]) was 29%. For the same compound, the Stability [19] was “Stable”, the EC50 [20] was > 10 µM and the concentration at 1 h [21] was 71 µM. It also gave a concentration (Brain [22]) of 113 µM, a Fu (Plasma [23]) of 0.26 and a Vd [24] of 1.1 L/kg. For the same compound, the EC50 [25] was > 10 µM, the Cmax [26] was < 0.1 µM and the Activity (Rattus norvegicus [27]) was “Toxic”. The solubility [28] was 315 µg/mL (≈ 1160 µM), the half-life [29] was < 0.5 h and the IC50 (Cytochrome P450 1A2) was > 30 µM. The %max [30] was 57%, the EC50 [31] was > 10 µM and the Vd [32] was 3.9 L/kg. The EC50 [33] was > 10 µM, the AUC [34] was 0.1 µM·h and the bioavailability [35] was < 5%. The EC50 [36] was 0.06 µM, the EC50 [37] was > 10 µM and the Stability (Plasma [38]) was “Stable”.
